# Source: PubChem BioAssay (several laboratories)
# Hits are enriched below; roughly 4.7% of the tested compounds scored in any of these assays.
# MPTP inh: mitochondrial permeability transition pore inhibitors, primary screen, biochemical, isolated mouse mitochondria, absorbance; Ca2+ swelling absorbance, 30 min; inhibition, % at 10 µM; 360,000 compounds, 1.4% hits; AID 602449, 2012;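 active means inhibition of 50% or more, scaled per plate between neutral and stimulator controls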;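 further: 0% = DMSO wells given calcium and 100% = 1 mM EGTA wells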
# GRIN3A LBD mod: binders of NR3A ligand-binding domain, primary screen, biophysical, differential scanning fluorimetry, uHTS | NR3A LBD differential scanning fluorimetry, Tm shift; 0% = protein alone, 100% = glycine-bound protein | Tm shift relative to glycine control, % at 25 µM | AID 1259313, 2017 | 340,000 compounds, 2.5% hits;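 active means melting temperature shift of at least 10% of the positive control shift, at one fixed dose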
# MT1-MMP act inh: blockers of MT1-MMP proenzyme processing, primary screen, HT1080 RFP-PRO-GFP cells, GFP/RFP fluorescence. AID 651647, 2012. GFP/RFP ratio change, % at 20 µM. GFP/RFP ratio fluorescence, overnight; percent of plate control window, DMSO zero. 360,000 compounds, 0.061% hits. Matrix metalloproteinase-14 (Homo sapiens), P50281;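 active means GFP/RFP ratio change of at least 30% with cell ATP level not reduced by more than half and red fluorescence within 50% of control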
#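 Test system: HT1080 cells expressing an RFP-PRO-GFP fluorescent reporter construct / Compound dosing: single-point 20 µM compound, 1% DMSO / Schedule: cells overnight before dosing, compound overnight, 37 °C, 5% CO2 / Evaluation: GFP/RFP fluorescence ratio / Control set: DMSO and RFP-L50D-GFP cell wells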
# ADAM17 inh: ADAM17 inhibitors, primary screen, biochemical, QFRET. Disintegrin and metalloproteinase domain-containing protein 17 (Homo sapiens), P78536. recombinant ADAM17, EDANS/DABCYL FRET peptide cleavage. inhibition, % at 6.95 µM. 370,000 compounds, 0.83% hits. AID 720648, 2013;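 active means inhibition above the mean of compounds lying between control limits plus 3 SD, set per campaign, cut at about 8.5% in these data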;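 further: 0% = DMSO-only wells as the low control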
# Target sequence (P78536 215-824 limits assumed): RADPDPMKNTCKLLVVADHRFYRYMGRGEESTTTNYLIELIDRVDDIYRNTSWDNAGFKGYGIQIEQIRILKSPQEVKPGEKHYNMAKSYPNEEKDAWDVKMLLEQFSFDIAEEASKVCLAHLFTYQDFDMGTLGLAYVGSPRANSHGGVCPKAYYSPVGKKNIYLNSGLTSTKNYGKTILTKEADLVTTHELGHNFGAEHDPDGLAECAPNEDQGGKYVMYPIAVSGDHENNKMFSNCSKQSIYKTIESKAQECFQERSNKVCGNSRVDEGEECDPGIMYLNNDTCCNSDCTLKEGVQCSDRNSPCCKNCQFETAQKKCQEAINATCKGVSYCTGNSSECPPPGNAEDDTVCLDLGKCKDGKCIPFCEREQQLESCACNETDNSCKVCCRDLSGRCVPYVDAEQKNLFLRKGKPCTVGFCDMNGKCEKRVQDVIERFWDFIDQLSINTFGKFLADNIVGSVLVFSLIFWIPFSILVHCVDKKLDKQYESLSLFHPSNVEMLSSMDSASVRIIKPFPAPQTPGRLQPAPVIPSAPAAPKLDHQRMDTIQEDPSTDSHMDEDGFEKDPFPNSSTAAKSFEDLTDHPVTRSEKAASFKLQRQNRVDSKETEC
# ADAM10 inh: human ADAM10 inhibitors, primary screen, biochemical, QFRET, HTS. Disintegrin and metalloproteinase domain-containing protein 10 (Homo sapiens), O14672. AID 720582, 2013. inhibition, % at 7 µM. 370,000 compounds, 0.62% hits. recombinant ADAM10, EDANS/DABCYL FRET peptide cleavage, 3 h;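 active means inhibition above a per-campaign cutoff equal to the mean of compounds falling between control-based bounds plus 3 SD, cut at about 20% in these data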;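 further: 0% = DMSO wells while the 100% control is not disclosed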
# SKN-1 block: suppressors of acrylamide-induced Pgst-4::GFP reporter in worms, primary screen, SKN-1 inhibitor project, whole organism, uHTS, GFP/RFP fluorescence ratio, strain VP596. inhibition, % at 21.8 µM. AID 624304, 2012. C. elegans VP596 Pgst-4::GFP/RFP ratio, 24 h. 360,000 compounds, 0.49% hits;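 active means interference check ratio from 0.5 to 1.5 plus GFP to RFP signal ratio inhibition reaching or exceeding a fixed threshold, cut at about 30% in these data, passing the limit was not always enough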
# ADAM10 counter: ADAM10 inhibitors, counter-screen for ADAM17 exosite inhibitor project, biochemical, FRET, human ADAM10; recombinant ADAM10, EDANS/DABCYL FRET peptide cleavage, 3 h; AID 743256, 2014; inhibition, % at 6.95 µM; shares compounds with ADAM17 inh; 2,900 compounds, 47% hits;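 active means mean inhibition over the triplicate runs exceeds the activity threshold set in the earlier primary screen, cut at about 20% in these data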;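 further: 0% = DMSO wells and 100% = marimastat wells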
# ADAM17 confirm: ADAM17 inhibitors, hit retest, confirmation, biochemical, QFRET peptide cleavage; shares compounds with ADAM17 inh; recombinant ADAM17, EDANS/DABCYL QFRET peptide cleavage; inhibition, % at 6.95 µM; 2,900 compounds, 65% hits;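 active means mean inhibition across replicates above the hit cutoff set in the primary screen, cut at about 8.5% in these data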;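 further: 0% = DMSO wells and 100% = marimastat wells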
# * = called active by the depositor; . = not tested or not shown.
SMILES,MPTP inh,GRIN3A LBD mod,MT1-MMP act inh,ADAM17 inh,ADAM10 inh,SKN-1 block,ADAM10 counter,ADAM17 confirm
CN1CCN(C(c2ccc(C(F)(F)F)cc2)c2cc(Cl)c3cccnc3c2O)CC1 (configuration not stated),.,.,.,12*,16,.,36*,16*
Cc1ccc(C(=O)OCC(=O)Nc2cc(C(C)(C)C)no2)c(C)c1,0,-10,0,12*,10,7,33*,17*
NC(=O)CC(NC(=O)c1ccccc1)c1ccc(NCCCN2CCCC2=O)c([N+](=O)[O-])c1 (configuration not stated),0,2,6,-1,10,12,.,.
CN(CC(=O)Nc1ccc(Cl)c(C(F)(F)F)c1)C(=O)c1cccnc1Sc1ccccc1,1,-10,-4,12*,8,9,27*,9.7*
COCCCN1CCC2(CCC(c3ccccc3)CC2)C1=O (configuration not stated),.,.,.,5,9,.,.,.
Cc1ccc(C2=NS(=O)(=O)N(C)C(C(=O)Nc3ccc4c(c3)OCO4)=C2)cc1,9,-9,4,13*,11,-12,20,14*
CC(C)(C)c1ccccc1NC(=O)c1ccc2c(c1)SC1=NS(=O)(=O)CCN12,1,-2,0,0,2,2,.,.
C[C@@H]1CCCCO[C@H](CN(C)S(=O)(=O)c2cccs2)[C@H](C)CN([C@@H](C)CO)C(=O)c2cc(NC(=O)NC3CCCCC3)ccc2O1,-3,.,-5,11*,15,7,28*,16*
COc1ccccc1NS(=O)(=O)c1cc(NC(=O)CNC(=O)c2ccccc2)ccc1C,1,-1,0,9.1*,16,1,5,5
Cc1cc(C(=O)Cn2nnc(-c3ccc(Cl)cc3)n2)c(C)n1CC1CCCO1 (configuration not stated),5,-3,-6,9.0*,10,10,17,9.6*
C[C@@H]1CN([C@@H](C)CO)C(=O)CCCn2nncc2CO[C@H]1CN(C)S(=O)(=O)c1ccc(C#N)cc1,-1,.,3,-5,-22,7,.,.
COCC(=O)/C=C1\Sc2ccccc2N1C,1,1,7,-1,0,10,.,.
COc1ccc(C2=NS(=O)(=O)N(C)C(C(=O)Nc3ccc(C)cc3)=C2)cc1,4,-3,2,8.9*,19,-4,19,14*
CC(=O)Nc1ccc2c(c1)C(=O)N(c1cccc3ccccc13)C2=O,1,1,-5,-6,-7,0,.,.
Cc1ccc(Cn2c(SCCN3CCCCC3)nc3c2c(=O)[nH]c(=O)n3C)cc1,-1,0,0,0,-11,2,.,.
COc1ccc(CNC(=O)OCCN2CCN(S(=O)(=O)c3ccc(C)cc3)CCC2=O)cc1,1,0,5,-4,1,-3,.,.
c1ccc(OCCOCCN2CCN(C(c3ccccc3)c3ccccc3)CC2)cc1,1,-1,-15,4,3,7,.,.
CCN(CC)S(=O)(=O)c1ccc(C(=O)NCc2ccc3c(c2)cc(C)n3C)cc1,2,-3,35,-3,7,43,.,.
CCCCOc1ccc(NC(=O)CN2CCN(Cc3ccccc3)CC2)cc1,0,-2,4,8.8*,14,2,-2,4
C=CC[C@@H](CC(=O)N[C@H](CO)Cc1ccccc1)C(=O)N[C@H](COC(=O)[C@@H](CC=C)Cc1ccc(F)cc1)Cc1c[nH]c2ccccc12,0,7,-8,11*,24*,2,44*,22*
O=c1cc[nH]c2cc(Cl)ccc12,0,1,-2,-4,-2,16,.,.
Cc1c(NC(=O)c2cccc(NC(=O)c3ccco3)c2)cccc1C(=O)O,-1,1,0,9.0*,6,11,-7,-1
COc1ccccc1CCn1cnc(-c2ccccc2)c1CC(C)C,.,.,.,8.7*,11,.,18,9.1*
CCCc1cc(-c2[nH]ncc2-c2ccc3c(c2)OCCCO3)c(O)cc1OC,.,.,.,10*,18,.,28*,13*
COc1cc(C)c2c(c1C=O)Oc1c(c(C)c(O)c3c1C(O)OC3=O)OC2=O (configuration not stated),-1,-4,5,39*,6,14,6,6
SMILES,MPTP inh,GRIN3A LBD mod,MT1-MMP act inh,ADAM17 inh,ADAM10 inh,SKN-1 block,ADAM10 counter,ADAM17 confirm
O=C1c2ccccc2C(=O)N1Cc1nc(-c2ccncc2)no1,-2,3,2,-1,-6,5,.,.
Cc1ccc(S(=O)(=O)Nc2nc(C)c(NC(=O)OCCCl)s2)cc1,1,3,3,8.9*,0,14,3,6
O=C(NC(NC(=S)Nc1ccccc1O)C(Cl)(Cl)Cl)c1ccco1 (configuration not stated),4,0,-3,2,8,8,.,.
Cc1cnc(NC(=O)CSc2nnc(N)s2)s1,-2,-1,-3,1,-1,5,.,.
CCOC(=O)C1=CCN(S(=O)(=O)c2ccccc2C)C1c1ccc(Cl)c(Cl)c1 (configuration not stated),0,.,4,13*,16,5,11,7
COc1ccccc1NC(=O)COc1ccc(/C=N/NS(=O)(=O)c2ccc(C)cc2)cc1,0,5,-4,3,19,15,.,.
O=C(NCCCNC(=O)c1ccc(Cl)cc1Cl)c1ccco1,0,3,2,1,3,6,.,.
Cc1cc(SCCOc2ccccc2)nc(N)n1,-1,-1,4,11*,4,-17,1,3
